In paper PMC8311649 (Journal of Medicinal Chemistry, 2021):
pIC50: −log10 of the molar value.

Assays:
[1] = Bidirectional permeability through Caco-2 monolayers; type: in vitro ADME, human; conditions: human, Caco-2, pH 7.4, recovery (%), 5 µM, 120 minutes
Caco-2 cell monolayers = test: as above; type: in vitro ADME, human; conditions: for significant efflux: from ER and Papp (B-to-A); for absorption potential classification: from Papp (A-to-B)
[2] = Oral bioavailability PK screening in rats; type: in vivo; conditions: rat; oral gavage; dose not given
Outline: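 Rats were dosed orally with the ester prodrug. F is percent absolute oral bioavailability, corrected for the molecular-weight difference between prodrug and parent.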

[3] = Metabolic stability, plasma; type: in vitro ADME; conditions: human
[4] = Metabolite profiling in cryopreserved hepatocytes; type: in vitro ADME; conditions: all species
[5] = tested on: strains expressing class C and OXA-48 β-lactamases; test: Ceftibuten rescue against representative ceftibuten-resistant strains; type: cell-based, K. pneumoniae and E. coli; conditions: ceftibuten fixed at 1 μg/mL
Outline: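 Clinical isolates of E. coli and K. pneumoniae carrying the named β-lactamase classes were tested with ceftibuten held at 1 μg/mL. The value is the minimum concentration of the β-lactamase inhibitor that restores ceftibuten antibacterial activity.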

SHV-5 (class A) = SHV-5 (class A) (Klebsiella pneumoniae, UniProt P0A3M1); test: β-lactamase inhibition assay, SHV-5; type: biochemical
[6] = Metabolic stability across all matrixes and species; type: in vitro ADME; conditions: CD-1 (mouse), Sprague-Dawley (rat), beagle (dog), cynomolgus monkey, human, intestinal S9, liver S9 and plasma
[7] = tested on: E. coli expressing TEM-1 + CTX-M-15, CTX-M-15, or KPC-2 + SHV-12; test: Murine ascending UTI model; design: species or system C3H/HeJ mice; conditions: mouse, in vivo

SHV-5 (class A), sequence (P0A3M1 22-286, species assumed): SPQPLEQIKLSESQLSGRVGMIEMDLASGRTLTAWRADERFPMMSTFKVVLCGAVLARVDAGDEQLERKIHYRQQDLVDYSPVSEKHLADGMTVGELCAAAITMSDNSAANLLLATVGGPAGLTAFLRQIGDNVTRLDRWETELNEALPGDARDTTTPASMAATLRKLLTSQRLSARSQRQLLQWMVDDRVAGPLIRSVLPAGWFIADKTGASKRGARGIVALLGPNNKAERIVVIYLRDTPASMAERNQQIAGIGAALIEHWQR

CCC(=O)N[C@H]1Cc2cccc(C(=O)OCOC(=O)C(CC)CC)c2OB1O [compound 36, ((2-Ethylbutanoyl)oxy)methyl (R)-2-Hydroxy-3-propionamido-3,4-dihydro-2H-benzo[e][1,2]oxaborinine-8-carboxylate]
recovery at 120 min, 5 µM ([1]; A-to-B): 90%
recovery at 120 min, 5 µM ([1]; B-to-A): 98%
significant efflux (Caco-2 cell monolayers): yes (ER ≥ 2.0 and Papp (B-to-A) ≥ 1.0 × 10^–6 cm/s)
absorption potential classification (Caco-2 cell monolayers): high (Papp (A-to-B) ≥ 1.0 × 10^–6 cm/s: high)
oral bioavailability (F) in rats [2]: highest oral bioavailability
half-life at 3 µM [3]: ~11 min
parent remaining after hepatocyte incubation ([4]; 2 µM and 20 µM, 37 °C, 240 min): 0–5%
metabolites detected after hepatocyte incubation ([4]; metabolite identified as 5 (hydrolysis)): one metabolite

C#CCCC(=O)N[C@H]1Cc2cccc(C(=O)O)c2OB1O [compound 12, (R)-2-Hydroxy-3-(pent-4-ynamido)-3,4-dihydro-2H-benzo[e][1,2]oxaborinine-8-carboxylic Acid]
activity rescuing ceftibuten (in words) [5]: reduced activity

O=C(CCC(F)(F)F)N[C@H]1Cc2cccc(C(=O)O)c2OB1O [compound 7, (R)-2-Hydroxy-3-(4,4,4-trifluorobutanamido)-3,4-dihydro-2H-benzo[e][1,2]oxaborinine-8-carboxylic Acid]
activity rescuing ceftibuten (in words) [5]: reduced activity

CC(F)(F)CCC(=O)N[C@H]1Cc2cccc(C(=O)O)c2OB1O [compound 14, (R)-3-(4,4-Difluoropentanamido)-2-hydroxy-3,4-dihydro-2H-benzo[e][1,2]oxaborinine-8-carboxylic Acid]
activity rescuing ceftibuten (in words) [5]: reduced activity
pIC50 (SHV-5 (class A)): 8.22

CCC(=O)N[C@H]1Cc2cccc(C(=O)O)c2OB1O [compound 5, (R)-2-Hydroxy-3-propionamido-3,4-dihydro-2H-benzo[e][1,2]oxaborinine-8-carboxylic Acid]
recovery at 120 min, 5 µM ([1]; A-to-B): 103%
recovery at 120 min, 5 µM ([1]; B-to-A): 106%
significant efflux (Caco-2 cell monolayers): no
absorption potential classification (Caco-2 cell monolayers): low (Papp (A-to-B) < 1.0 × 10^–6 cm/s: low)
half-life at 3 µM [6]: > 120 min

CCC(=O)N[C@H]1Cc2cccc(C(=O)OCOC(=O)C(C)(C)C)c2OB1O [compound 20, (Pivaloyloxy)methyl (R)-2-Hydroxy-3-propionamido-3,4-dihydro-2H-benzo[e][1,2]oxaborinine-8-carboxylate]
oral bioavailability (F) in rats [2]: highest oral bioavailability

Nc1nc(/C(=C/CC(=O)O)C(=O)N[C@@H]2C(=O)N3C(C(=O)O)=CCS[C@H]23)cs1 [CTB, ceftibuten]
cfu reductions in the bladder [7]: ≤ 2 log10
cfu reductions in urine [7]: ≤ 2 log10
cfu reductions in the kidneys ([7]; sc): minimal cfu reductions
